Results on three molecules are retold here after article PMC8892239 (EFSA Journal, 2022).

Structures are written as SMILES.

One data set relates to bone marrow. As to the kind of experiment: In vivo micronucleus assay. To be noted: 20 mg/kg bw once by oral gavage. Details: species or system rat. The procedure, abridged: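 Female rats were dosed twice by oral gavage, 24 h apart, with vehicle or 87.5, 175 or 350 mg/kg bw. Cyclophosphamide 20 mg/kg bw was given once by gavage as positive control. Five groups of five animals. Micronuclei and the PCE/NCE ratio were scored.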

The nature of data set [1]: Residues of EQ and metabolites/TPs in piglet tissues. The class given is in vivo. To be noted: piglets.
Data set [2] is described as follows: Residues of EQ and metabolites/TPs in cattle tissues. The class given is in vivo.
For data set [3] the following is noted: ref Regulation (EC) No 1272/2008; cited from earlier work.

As for `O=P1(N(CCCl)CCCl)NCCCO1` (stereo not drawn) [Cyclophosphamide, cyclophosphamide], the “number of micronuclei (positive control)” value in the data set with bone marrow is recorded as “statistically significant increase”.

Take `CCOC1=CC(=O)C2=NC(C)(C)C=C(C)C2=C1` [Metabolite A, 6‐ethoxy‐2,2,4‐trimethyl‐quinolin‐8‐one]: the residue in muscle result in data set [1] (control feed (0 mg EQ/kg), 42 days, mean ± SD, LOQs as above) was “˂ LOQ”; in data set [1] (feed with 50 mg EQ/kg for 42 days, LOQs 1.5 to 2 µg EQ, EQDM, metabolite A/kg, 0.5 µg EQI/kg), “˂ LOQ”. In addition, the concentration at 42 days in data set [2] (Holstein, bovine, liver, oral, 50 mg EQ/kg complete feed) was 121 ng/g. The “residue in muscle, highest value” in data set [2] (cattle, control (0 mg EQ/kg feed), 42 days, LOQs as above) is on record as “˂ LOQ”.

Take `CCOc1ccc(N)cc1` [p‐phenetidine]: in data set [3], the “germ cell mutagenicity classification” value is “Muta. 2”.
